# WT yeast gro inh = growth inhibition of WT strain, primary screen, mitochondrial fusion inhibitor project, WT and mutant strains, chemical genetic | mitochondrial fusion phenotypic screen | inhibition, % at 10 µM | actives 2.1% (n = 190,000) | AID 1362, 2008; in the data active = inhibition above about 58%; tested in S. cerevisiae
# KCC2 mod = KCC2 cotransporter modulators, thallium flux, primary screen, cell-based, HEK293 KCC2, FluoZin-2 fluorescence, MLSMR; Solute carrier family 12 member 5 (Homo sapiens), Q9H2X9; AID 1456, 2008; KCC2 cells, thallium flux FluoZin-2 fluorescence; actives 2.2% (n = 190,000); B-score of Tl+ flux slope (higher = more flux/activation; lower = inhibition) at 10 µM;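 active = thallium flux slope and its plate-corrected score both differing from the plate sample mean at a set confidence after two filtering rounds, in either direction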;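 note: slope of fluorescence scaled to starting intensity during 10 to 20 s after thallium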
# Diaphorase inh = diaphorase inhibitors and chemical oxidizers, primary screen, counter-screen for diaphorase-coupled primary assays, biochemical, uHTS, resorufin fluorescence. inhibition, % at 20 µM. diaphorase resazurin-to-resorufin fluorescence, NADH, 16 min; bacterial (C. kluyveri) enzyme, not human. AID 1217, 2008. actives 0.69% (n = 190,000);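 active = primary screen inhibition at 20 µM above a set limit, cut at about 50% in these data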;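 note: plate controls were DMSO with full reaction for no effect and wells lacking NADH for full effect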
#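 Assay system: diaphorase enzyme from Clostridium kluyveri; Input: enzyme working solution with 0.14 U/mL diaphorase; Timing: 16 min at room temperature; Technique: resorufin fluorescence, excitation 544 nm, emission 590 nm; Benchmarks: positive control minus NADH, DMSO neutral control.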
# L major viab = Leishmania major promastigote growth inhibition, primary screen. inhibition, % at 10 µM. Leishmania major promastigotes, resazurin fluorescence viability. actives 9% (n = 200,000); in the data active = inhibition above about 50%;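 note: promastigotes grown with compound for 44 hours at 28 °C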
# ROMK primary = ROMK potassium channel modulators, primary screen, cell-based, thallium flux, MLSMR library | actives 2% (n = 130,000) | Tet-inducible ROMK, thallium flux fluorescence; actives lie on both sides | B-score at 10 µM | ATP-sensitive inward rectifier potassium channel 1 (Homo sapiens), P48048 | AID 1918, 2009;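 active = signal ratio slope over the read window, or its plate-corrected B-score, at least 3 SD from the plate mean, either direction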;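 note: B-score of the F/F0 ratio slope over 7 to 12 s after thallium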
# Target sequence (P48048 whole entry, looked up): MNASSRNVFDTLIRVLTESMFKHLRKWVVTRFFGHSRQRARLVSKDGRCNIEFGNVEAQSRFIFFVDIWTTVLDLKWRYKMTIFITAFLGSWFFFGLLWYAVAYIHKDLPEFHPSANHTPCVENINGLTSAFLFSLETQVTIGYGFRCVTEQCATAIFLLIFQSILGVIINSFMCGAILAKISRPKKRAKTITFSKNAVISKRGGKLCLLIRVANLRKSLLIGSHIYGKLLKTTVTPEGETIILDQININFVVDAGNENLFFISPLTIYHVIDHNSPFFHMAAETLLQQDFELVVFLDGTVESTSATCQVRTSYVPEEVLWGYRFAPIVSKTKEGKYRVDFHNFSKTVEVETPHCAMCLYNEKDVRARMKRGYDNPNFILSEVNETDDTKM
# Diaph act CS = compounds boosting diaphorase resazurin reduction – biochemical, uHTS, resorufin fluorescence, counter-screen for diaphorase-coupled primary assays, primary screen. Diaphorase/resazurin coupled assay, 16 min; stronger effect = higher value; 1 = vehicle wells, 0 = NADH-free wells. actives 0.005% (n = 190,000). AID 1229, 2008. activation factor at 20 µM;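 active = diaphorase activity raised at least twofold by the compound at 20 µM; inactive = activation factor below 2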
#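 Test system: Clostridium kluyveri diaphorase, purified enzyme. Buffer or medium: 50 mM HEPES pH 7.4 buffer plus MgCl2 and Tween 20. Also added: 0.114 mM NADH and 0.1 mM resazurin, final amounts. Dosing: compound 20 µM once, DMSO 1%. Schedule: 16 min enzyme reaction, ambient temperature. Detection: fluorescence of resorufin, 544 nm excitation, 590 nm emission.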
# * marks the source's active call; other numbers are inactive results; i = inactive; . = no result given. Only some compounds are listed: those with a hit (about 12% of all), similar ones and a draw of the others.
SMILES,WT yeast gro inh,KCC2 mod,Diaphorase inh,L major viab,ROMK primary,Diaph act CS
Clc1cc(Sc2ccc(Br)cc2)nnc1-c1ccccc1,37,-3,9,30,.,0.9
O=C(O)Cn1ncn(-c2ccc(OC(F)(F)F)cc2)c1=O,-1,0.35,0,-4,0.37,1
CC(=C/C(=O)O)/C(=C/c1ccccc1)C(=O)O,-26,0.94,15,-3,.,0.8
COc1ccc(-n2cc(CNCCc3ncc(C)[nH]3)c(-c3ccccc3Cl)n2)cc1,15,0.64,.,100*,.,.
CCc1ccccc1N(C1=NCCCS1)S(=O)(=O)c1ccc(C(C)(C)C)cc1,66*,-1.7,13,33,0.28,0.9
CCOC(=O)N1CCN(C(=O)CSCC(=O)Nc2nc(-c3cccs3)cs2)CC1,-4,-1.2,6,79*,-1.9,0.9
Cc1cc(N2CCN(C)CC2)ccc1NC(=O)c1c2c(nc3ccccc13)CCN(Cc1ccccc1)C2,3,-0.86,-10,100*,-1.1,1.1
CCOC(=O)C1(Cc2cccc(OC)c2)CCN(Cc2cccc(OC)c2OC)CC1,10,-1,6,24,-1.8,0.9
Cc1ccc2nc(NCc3ccccc3)c(C=NCc3ccccc3)c(=O)n2c1,20,-0.11,11,-10,0.89,0.9
CCOC(=O)/C(C#N)=C1\Nc2ccccc2N=C1N(CC(C)C)CC(C)C,76*,-0.2,18,81*,-1.6,0.8
O=C(Nc1c2c(nn1-c1ccc(F)cc1)CS(=O)(=O)C2)c1ccc(S(=O)(=O)N2CCOCC2)cc1,19,1.4,6,-2,-0.27,0.9
Cc1ccccc1NC(=S)N(CCCN1CCOCC1)Cc1cccnc1,1,0.83,4,5,-0.25,1
CCC(C)NCCOCCOc1cc(C)c(Cl)c(C)c1 (stereo not given),17,0.38,5,87*,-0.91,0.9
COc1cc(S(=O)(=O)Nc2cc(C)cc(C)c2)ccc1F,-1,0.079,15,9,-0.34,0.9
CC1(C)Cc2ccccc2C2=NNC(=O)C2=N1,-24,0.69,69*,100*,-0.28,0.3
Cc1ccc(S(=O)(=O)Nc2ccc(Cl)cc2)cc1NC(=O)c1cc2c(s1)CCCC2,31,0.1,28,17,.,0.7
CCCCCCc1cc2cc(C(N)=O)c(=N)oc2cc1O,82*,i,0,45,.,1
COc1ccc(/C=C/c2nc(N)nc(-c3ccccc3O)n2)cc1OC,28,0.64,23,93*,-0.8,0.8
Cc1nn(CCCC(=O)Nc2c(F)cc(F)cc2Br)c(C)c1[N+](=O)[O-],2,0.057,12,8,-0.049,0.9
NNC(=S)NCc1ccco1,.,0.55,.,.,.,.
O=C1/C(=C/c2ccc(O)c([N+](=O)[O-])c2)SC(=S)N1Cc1ccccc1,31,-0.34,14,16,-1.7,0.9
Cc1ccc(S(=O)(=O)NCCC(c2ccc(F)cc2)c2ccco2)cc1 (stereo not given),37,2,18,56*,0.24,0.8
O=C(CSc1nnc(-c2ccco2)c(-c2ccco2)n1)Nc1ccccc1,54,0.53,45,75*,-0.14,0.6
Cn1cc(Cl)c(C(=O)Nc2cnn(Cc3ccc(F)cc3)c2)n1,12,-1.2,10,99*,-0.71,0.9
CC(C)[C@H](NS(=O)(=O)c1cccc(C(F)(F)F)c1)C(=O)OCC(N)=O,-11,2,7,-10,-0.22,0.9
SMILES,WT yeast gro inh,KCC2 mod,Diaphorase inh,L major viab,ROMK primary,Diaph act CS
CC(=O)Nc1ccc(Sc2ncnc3scc(-c4ccccc4)c23)cc1,79*,-1.5,11,1,.,0.9
COc1ccccc1C(=O)NC(=S)/C=C1/N(C)c2ccccc2C1(C)C,78*,-0.64,19,78*,-0.029,0.8
Cc1ccc(N2CC(C(=O)Oc3cccc(N4C(=O)CCC4=O)c3)CC2=O)cc1 (stereo not given),-6,7.1*,10,-7,.,0.9
CCn1c(COc2cccc(C)c2C)nnc1SCC(=O)Nc1cc(C)on1,-5,0.027,-18,-1,-0.051,1.2
CCOC(=O)c1cnc(SC)nc1NCCOC,5,0.92,6,1,1.2,0.9
Cc1cccc(NC(=O)NC(C)C(c2ccccc2)N2CCN(C)CC2)c1 (stereo not given),14,-0.017,-6,1,-0.11,1.1
CCCN(CCC)CC(O)CN(c1ccccc1)S(=O)(=O)c1ccc(C)cc1 (stereo not given),3,0.015,10,97*,-2.5,0.9
Cc1[nH]nc2c1C(c1cc(Br)cs1)C(C#N)=C(N)O2 (stereo not given),17,-0.017,-3,99*,-1.8,1
CCCC(=O)Nc1ccc(C(=O)/C=C/c2ccc(SC)cc2)cc1,-1,-0.65,17,23,.,0.8
COc1ccc(C(=O)CSc2nnc(-c3ccco3)c(-c3ccco3)n2)cc1,9,-0.75,62*,99*,-0.81,0.4
COc1ccc(C(CCNCc2ccccc2)c2ccc(F)cc2)cc1 (stereo not given),60*,0.032,0,99*,.,1
Clc1cccc(CSC2=NCCCN2)c1,0,-1.3,-6,60*,-0.089,1.1
O=C(/C=C/c1ccccc1)NC(=S)NNC(=O)c1cccnc1,-3,0.043,81*,55*,.,0.2
COc1cccc2sc(NNC(=O)C3=COCCO3)nc12,0,-0.13,0,7,-0.2,1
CCOC(=O)c1c(C)[nH]c(C(=O)CC(=O)OC)c1C,-18,0.25,-9,-5,0.32,1.1
O=C(/C=C/c1ccc(Cl)cc1Cl)c1ccc[nH]1,42,0.15,25,27,0.31,0.7

# Compound activity (PubChem)
